These results are taken from ChEMBL document CHEMBL1139347, “Total synthesis and cytoprotective properties of dykellic acid” (J Med Chem, 2009).

Assay [1] deals with U-937. The assay can be described thus: Cytoprotective activity against 20 uM rotenone-induced intracellular ROS production in human U937 cells at 100 uM pretreated for 5 hrs by 2,7-dichlorodihydrofluorescein dye reduction assay. Format: functional, cell-based. The gist of the method: (§1)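 U-937 cells exposed 5 h to a range of test concentrations or α-tocopherol (100 µM), then rotenone added (final 20 µM). After 40 min, dichlorodihydrofluorescein diacetate (peroxides) or dihydroethidium (superoxide, forming ethidium) added, and cellular fluorescence read by flow cytometry. Compared with vehicle+rotenone control. SDM from n = 3, each in triplicate.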

The subject of assay [2] is U-937. The assay is described as follows: Cytoprotective activity against 5 uM rotenone-induced cell death in human U937 cells pretreated for 5 hrs measured after 24 hrs by cell flow cytometry using propidium iodide staining relative to control. In kind it is functional, cell-based. The gist of the method: (§2)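 U-937 suspension cells preincubated 5 h across a concentration range, then challenged with etoposide (final 1.5 µM) or rotenone (final 5 µM). Death scored 24 h later by propidium iodide staining and flow cytometry. Percent protection derived from live-cell fraction relative to vehicle-only and toxin-only controls. SDM from n = 3, each run in triplicate.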

The test system of assay [3] is U-937. The assay is described as follows: Antiapoptotic activity in human U937 cells assessed as reduction of 1.5 uM etoposide-induced caspase-3/7 like activity at 100 nM pretreated for 5 hrs measured after 24 hrs relative to control. Format: functional, cell-based. The gist of the method:
(§3)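 U-937 cells pretreated 5 h with Z-VAD-fmk (100 nM) or a range of test concentrations, then etoposide added (final 1.5 µM) for 24 h. Cells moved to caspase assay buffer, lysed, and given Ac-DEVD-pNA (final 200 µM). pNA release per minute read at 405 nm. DMSO 1% in all wells. Vehicle+etoposide set to 1.0, vehicle alone set to 0. Triplicate, representative of three experiments.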

In another assay the target is T1, Caspase-3 (Homo sapiens) (UniProt P42574).
T1 sequence (whole entry): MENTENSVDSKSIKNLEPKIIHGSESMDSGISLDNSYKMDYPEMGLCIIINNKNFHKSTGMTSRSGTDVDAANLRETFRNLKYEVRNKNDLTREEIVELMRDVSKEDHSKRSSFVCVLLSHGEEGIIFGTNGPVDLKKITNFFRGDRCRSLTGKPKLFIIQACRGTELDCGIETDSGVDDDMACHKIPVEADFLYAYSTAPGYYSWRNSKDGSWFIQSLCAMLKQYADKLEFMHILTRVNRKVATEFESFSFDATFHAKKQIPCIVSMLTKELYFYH
The assay can be described thus: Inhibition of recombinant caspase 3 activity expressed in Escherichia coli BL21 (DE3) assessed as p-nitroaniline release using Ac-DEVD-pNA substrate up to 100 uM. The gist of the method: (§4)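 Recombinant purified caspase-3, -6, -7 and -8 were run as full Michaelis-Menten curves (velocity vs substrate concentration) at several test concentrations up to 100 µM. Hydrolytic pNA release was followed from enzyme-specific tetrapeptide substrates: Ac-DEVD-pNA for caspase-3 and -7, Ac-VEID-pNA for caspase-6, Ac-IETD-pNA for caspase-8. Kinetics given as kcat/KM.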

The test system of assay [4] is U-937. The assay can be described thus: Cytoprotective activity against 50 uM N-methyl-N'-nitro-N-nitrosoguanidine-induced cell death in human U937 cells pretreated for 5 hrs measured after 24 hrs by cell flow cytometry using propidium iodide staining relative to control. In kind it is functional, cell-based. The method in brief: (§5)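 Protection of U-937 cells against H2O2 or MNNG: 5 h preincubation with a range of concentrations before toxin addition, then viability measured after 24 h by propidium iodide staining and flow cytometry. Reported as percent protection versus vehicle-only and toxin-only control cells.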
(In general: Flow cytometry measures light scatter and fluorescence of single cells or particles in a stream.)

Assay [5] deals with U-937. The assay can be described thus: Cytoprotective activity against 20 uM rotenone-induced intracellular ROS production in human U937 cells at 100 uM pretreated for 5 hrs by dihydroethidium dye reduction assay. In kind it is functional, cell-based. The method in brief:
as §1

Assay [6] relates to U-937. The assay is described as follows: Cytoprotective activity against 50 uM H2O2-induced cell death in human U937 cells pretreated for 5 hrs measured after 24 hrs by cell flow cytometry using propidium iodide staining relative to control. In kind it is functional, cell-based. The gist of the method: as §5
Assay [7] deals with U-937. The assay is described as follows: Antiapoptotic activity in human U937 cells assessed as reduction of 1.5 uM etoposide-induced caspase-3/7 like activity pretreated for 5 hrs measured after 24 hrs relative to control. Format: functional, cell-based. The method in brief:
as §3

The target of the next assay is T2, Caspase-6 (Homo sapiens) (UniProt P55212).
T2 sequence (whole entry): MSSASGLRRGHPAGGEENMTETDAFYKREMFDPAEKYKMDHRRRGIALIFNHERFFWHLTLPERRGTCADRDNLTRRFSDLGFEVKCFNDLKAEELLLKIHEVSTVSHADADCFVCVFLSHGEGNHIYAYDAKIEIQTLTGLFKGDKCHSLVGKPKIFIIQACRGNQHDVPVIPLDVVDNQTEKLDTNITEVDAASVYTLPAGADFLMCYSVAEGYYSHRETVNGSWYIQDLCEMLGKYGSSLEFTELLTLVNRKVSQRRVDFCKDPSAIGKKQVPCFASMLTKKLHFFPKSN
The assay can be described thus: Inhibition of recombinant caspase 6 activity expressed in Escherichia coli BL21 (DE3) assessed as p-nitroaniline release using Ac-VEID-pNA substrate up to 100 uM. The method in brief: as §4

Another assay deals with T3, Caspase-7 (Homo sapiens) (UniProt P55210).
T3 sequence (whole entry): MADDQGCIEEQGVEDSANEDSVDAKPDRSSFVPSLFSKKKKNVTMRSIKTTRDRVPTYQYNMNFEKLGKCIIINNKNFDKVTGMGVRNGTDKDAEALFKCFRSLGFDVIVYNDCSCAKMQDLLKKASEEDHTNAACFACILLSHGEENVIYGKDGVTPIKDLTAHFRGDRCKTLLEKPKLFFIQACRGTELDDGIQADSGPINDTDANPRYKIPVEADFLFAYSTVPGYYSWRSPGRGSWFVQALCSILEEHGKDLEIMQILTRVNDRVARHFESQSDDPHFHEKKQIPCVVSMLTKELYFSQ
The assay can be described thus: Inhibition of recombinant caspase 7 activity expressed in Escherichia coli BL21 (DE3) assessed as p-nitroaniline release using Ac-DEVD-pNA substrate up to 100 uM. The gist of the method:
as §4

For another assay, the target named is Caspase-8 (Homo sapiens) (UniProt Q14790). The assay can be described thus: Inhibition of recombinant caspase 8 activity expressed in Escherichia coli BL21 (DE3) assessed as p-nitroaniline release using Ac-IETD-pNA substrate up to 100 uM. The method in brief: as §4
Caspase-8 (Homo sapiens), sequence (Q14790 217-374 limits assumed): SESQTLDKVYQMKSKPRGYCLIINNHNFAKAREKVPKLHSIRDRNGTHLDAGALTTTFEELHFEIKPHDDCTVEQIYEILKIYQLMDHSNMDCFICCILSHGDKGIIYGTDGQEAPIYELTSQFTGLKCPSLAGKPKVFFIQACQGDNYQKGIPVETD
Caspase-8 (Homo sapiens), sequence (Q14790 385-479 limits assumed): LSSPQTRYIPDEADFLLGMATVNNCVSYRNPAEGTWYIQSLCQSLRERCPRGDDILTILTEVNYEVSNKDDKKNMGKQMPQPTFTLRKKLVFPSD
Assay [8] deals with U-937. The assay can be described thus: Cytoprotective activity against 1.5 uM etoposide-induced cell death in human U937 cells pretreated for 5 hrs measured after 24 hrs by cell flow cytometry using propidium iodide staining relative to control. Format: functional, cell-based. The gist of the method:
as §2

The source made the active and inactive calls. No cut-off for these calls is given here.

As to `C=C1C=C(CCC(=O)O)C(=O)OC1/C=C/C=C/C` (centres undefined), the outcome in the assay on U-937 [1], with U-937 [3], at Caspase-3 (Homo sapiens), in the assay with U-937 [5], with U-937 [6] and at Caspase-6 (Homo sapiens) was inactive. The outcome at Caspase-7 (Homo sapiens) and on Caspase-8 (Homo sapiens) was inactive. Further, the Activity entry in the assay on U-937 [2] and in the assay on U-937 [4] was “Dose-dependent effect” each time. Further, the outcome with U-937 [7] was Active.

As to `C=C1C=CC(=O)OC1/C=C/C=C/C` (centres undefined), the outcome in the assay with U-937 [8] was inactive.

For `C=C1C=C(CCC(=O)O)C(=O)OC1/C=C/C=CC` (centres undefined), in the assay on U-937 [8], the outcome was Active.

Turning to `C=C1C=C(CCC(=O)OC)C(=O)OC1CCCCC` (centres undefined), the outcome with U-937 [8] was inactive.

With `C=C1C=CC(=O)OC1/C=C/CCC` (centres undefined), the outcome in the assay with U-937 [8] was inactive.

Regarding `C=C1C=CC(=O)OC1CCCCC` (centres undefined), the outcome with U-937 [8] was inactive.

With `C=C1C=C(CCC(=O)OC)C(=O)OC1/C=C/C=C/C` (centres undefined), in the assay on U-937 [8], the result was inactive.

In the case of `Cc1c(C)c2c(c(C)c1O)CC[C@@](C)(CCC[C@H](C)CCC[C@H](C)CCCC(C)C)O2`, the result with U-937 [1] and with U-937 [5] was Active.
